In ChEMBL document CHEMBL4513216, “Probing the Open Global Health Chemical Diversity Library for Multistage-Active Starting Points for Next-Generation Antimalarials” (ACS Infect Dis, 2020) one finds cytotoxicity data, which are given here for 96 compounds.

Structures are written as SMILES.

The nature of this data set: Toxicity liver stage against HepG2, at 10uM. The format is cell-based. Also on record: test concentration 10 uM, cell line HepG2-A16-CD81EGFP. The conditions noted are these: human, HepG2-A16-CD81EGFP cells; read-out: INHIBITION
The method, boiled down: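 Uninfected HepG2-A16-CD81EGFP cells, 3 × 10^3 per well, 1536-well, plated on prespotted compound at 10 μM final, parasite-free screening media added to match infected plates; puromycin 10 μM positive, DMSO 0.5% negative; run in parallel with 48 h PbLuc assay at 37 °C, 5% CO2; viability by CellTiter-Glo luminescence, normalized to controls.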
With `CCOC(=O)N1CC(=O)N(Cc2ccc(OC)cc2)CC(O)C1` (stereo unspecified), the cytotoxicity at 10 µM was -2.67%.
Under `CNCc1cc(C)n(-c2ccccc2OC)c1C` stands -45%; under `COCCN1C(=O)c2ccc(C(=O)NCCc3c[nH]cn3)cc2C1=O`, -7.13%.
Turning to `Cc1ccc(S(=O)(=O)c2ncccc2CN2CCN(C)CC2)cc1`, the cytotoxicity at 10 µM is -51.3%.
Under `Cc1ccc(S(=O)(=O)c2ncccc2CN2CCN(CCO)CC2)cc1` stands -49.1%.
In the case of `Cc1cc(=O)[nH]c(-n2nc(C3CC3)cc2N)n1` it was -4.84%.
In the case of `Cc1cc(=O)n(CCNS(=O)(=O)c2cccc(C(F)(F)F)c2)cn1` it was -6.98%; in that of `Cc1nsc(C(=O)NCCc2ccc(S(N)(=O)=O)cc2)n1`, 7.11%.
`CC(C)CN1C(=O)CO[C@@H]2CN(C(=O)NC(C)C)C[C@H]21`: the cytotoxicity at 10 µM is -5.27%.
Turning to `Nc1ncccc1C(=O)NCc1cccc(Br)c1`, the cytotoxicity at 10 µM came to 42.6%.
Under `Cc1c(C)n(Cc2ccncc2)c2nc3c(c(N)c12)CCCCC3` stands 1.26%; under `CCC(=O)c1ccc(Br)cc1NN1c2cc(Br)ccc2C(=O)C1(C)OC` (stereo unspecified), 78.6%.
For `O=C(CCn1ncc2c(Cl)cccc21)NCC1CC1`, the cytotoxicity at 10 µM turned out to be 10.6%.
For `Cc1cccc(OCc2ccc(C(=O)N3N=CCC3(O)C(F)(F)F)o2)c1` (stereo unspecified), the cytotoxicity at 10 µM stood at 25.2%.
`CCn1cc(-c2cc(C(F)(F)F)nc(NC3CCCC3)n2)c(C)n1`: the cytotoxicity at 10 µM was determined as 2.33%.
Consider `c1ccc(CCN2CCCC2c2cccc(Nc3nccs3)n2)cc1` (stereo unspecified), for which the cytotoxicity at 10 µM is 8.91%.
`CCOc1ccc([C@@H]2N[C@H](c3nccs3)Cc3ccsc32)cc1OC`: the cytotoxicity at 10 µM was determined as 38%.
As for `Cc1cc(-c2cnc(NCc3cccnc3)nc2C(C)C)on1`, the cytotoxicity at 10 µM turned out to be 19.2%.
In the case of `COc1c(CNCCc2c[nH]c3cc(F)ccc23)c(C)nn1C`, the cytotoxicity at 10 µM was -7.53%.
In the case of `CN1CCC(N(Cc2ccco2)S(=O)(=O)c2cc(Br)ccc2Br)CC1`, the cytotoxicity at 10 µM was -17.7%.
For `Cc1ccc(OCC(=O)NS(=O)(=O)Cc2ccccc2)cc1`, the cytotoxicity at 10 µM was 2.07%.
For `CCNC(=O)CN(CC)C(=O)c1cccc(Nc2cnn(C)c2)c1`, the cytotoxicity at 10 µM is 7.68%.
Consider `Cc1nc(COC(=O)c2cccc3c2OCCO3)no1`, for which the cytotoxicity at 10 µM worked out at 5.55%.
Under `CCc1ccc(CCC(=O)N2CCC(=O)Nc3cccnc32)cc1` stands -46.7%; under `O=C(NCc1cccnc1OCC(F)(F)F)N1CCOCC1`, -43.4%.
For the compound `Cc1ccccc1CC(C)(C)NC(=O)CCOc1cccc(C(N)=O)c1`, the cytotoxicity at 10 µM is -4.07%.
As to `CCS(=O)(=O)Cc1nc(-c2cnn3c(C)cc(C)nc23)no1`, the cytotoxicity at 10 µM is -4.79%.
In the case of `NC(=O)C1CN(c2ccc(Br)cn2)CCO1` (stereo unspecified), the cytotoxicity at 10 µM was 0.105%.
Regarding `O=C(NCCN1CCOCC1)C(OC1CCCC1)c1ccccc1` (stereo unspecified), the cytotoxicity at 10 µM was -2.99%.
In the case of `CCOC(=O)C1CCN(C(=O)CN2CCCC2c2ccccc2C)CC1` (stereo unspecified), the cytotoxicity at 10 µM came to 7.97%.
Under `CC(=O)N(Cc1ncc(C)o1)C1CCN(Cc2ccc(F)c(F)c2)C1` (stereo unspecified) stands 13.4%.
On to `COc1ccc(NC(=O)CCC(C)C)c(N2CCN(C(C)=O)CC2)n1`, for which the cytotoxicity at 10 µM amounted to 8.43%.
Under `Cc1ccc(C(CNCc2ccc(C#N)cc2)N2CCOCC2)s1` (stereo unspecified) stands 15.3%; under `COCc1nc2cc(NCc3scnc3C)ccc2o1`, 18.6%.
Turning to `Cc1cc(C(=O)Nc2ccc3oc(=O)n(CCN(C)C)c3c2)c(C)o1`, the cytotoxicity at 10 µM is -2.22%.
Take `Cc1nn(C)c(C)c1C1CCCN1c1ncnc2sccc12` (stereo unspecified): the cytotoxicity at 10 µM came to 44.1%.
Consider `CCOc1cc(CN(C)Cc2ccccc2)ccc1OC(F)F`, for which the cytotoxicity at 10 µM is -14.7%.
For the compound `N#CCSCCCN1CCN(C(=O)c2ccccc2F)CC1`, the cytotoxicity at 10 µM is -147%.
Under `Cc1noc(-c2ccnc(N3CCC(CN4CCOCC4)CC3)c2)n1` stands -2.11%; under `CCC(C)(COc1ncccc1Cl)NCC(=O)NC1CCCCC1` (stereo unspecified), 0.651%; under `CCN(CC)S(=O)(=O)N(C)Cc1ccncc1`, 0.52%.
Regarding `Cc1ncsc1CNC(=O)NCC1(c2ccc3c(c2)OCO3)CC1`, the cytotoxicity at 10 µM came to 14.3%.
In the case of `COc1ccc(CNc2c(C)nn(C(C)C)c2C)cc1`, the cytotoxicity at 10 µM is -37.1%.
For `Cc1ccc2cc(C(=O)N3CCN(C(=O)N(C)C)CC3)ccc2n1`, the cytotoxicity at 10 µM was -52.1%.
In the case of `O=C(CN1CCCCC1Cn1cncn1)NC1CCN(C2CC2)CC1` (stereo unspecified), the cytotoxicity at 10 µM is -19.3%.
Regarding `CC(C)(C)c1ccc(C2(C(=O)NCCS(N)(=O)=O)CC2)cc1`, the cytotoxicity at 10 µM was 0.515%.
For the compound `Cc1cccc(C(=O)N2CCC3(CC2)CC(c2cnn(C)c2)CO3)c1` (stereo unspecified), the cytotoxicity at 10 µM was -78.7%.
Under `CN1CCCN(c2nccc(-c3c[nH]nc3C3CCCCC3)n2)CC1` stands 0.746%; under `CCNC(=O)[C@@H]1C[C@H](NC(=O)c2ccc(C)s2)CN1Cc1ccc(C)o1`, -5.39%; under `CC(C)c1nnsc1CN1CCc2[nH]nc(-c3ccc(F)c(F)c3)c2C1`, 25.9%.
With `Cc1ccc(-c2ccnc(N3CCC4(CC3)CNC(=O)C4)n2)c(C)n1`, the cytotoxicity at 10 µM is -5.3%.
For the compound `CN(Cc1ccc(-n2cccn2)cc1)C[C@@H]1CCCN2CCCC[C@H]12`, the cytotoxicity at 10 µM stood at 0.537%.
Take `CCc1ccc(C(=O)N2CCC3(CCC(=O)N(CCN(C)C)C3)CC2)[nH]1`: the cytotoxicity at 10 µM came out at 5.96%.
Regarding `Cc1ccc2nc(CN(C)Cc3n[nH]c4c3CCCCC4)[nH]c2c1C`, the cytotoxicity at 10 µM is 17.1%.
`COc1ccc2c(c1)OCC(CNc1cc(N)nc(SC)n1)C2` (stereo unspecified): the cytotoxicity at 10 µM turned out to be 34.4%.
In the case of `COc1cccc(OC2CN(C(=O)CCn3cnc4ccccc43)C2)c1` it was 3.67%; in that of `Cc1nc(CC(=O)NCc2csc(N3CCCC3)n2)cs1`, -5.26%; in that of `Cc1ccc2nc(CN3CCC(O)(CN4CCCC4)CC3)cc(O)c2c1`, -51.9%.
As to `Cc1ncnc(NCC(C)N(C)c2ccccc2)c1C` (stereo unspecified), the cytotoxicity at 10 µM came to 60.3%.
In the case of `c1ccc(C(Cn2cnnc2)N2CCOCC2)nc1` (stereo unspecified), the cytotoxicity at 10 µM was found to be 0.997%.
Under `CS(=O)(=O)c1ccc(CN2CCCC3(C2)C(=O)Nc2ccccc23)cc1` (stereo unspecified) stands -1.3%; under `CC(C)C1CN(c2cccc(C#N)n2)CCCN1Cc1ccc(F)cc1` (stereo unspecified), 10%.
`COc1ccc(Cl)cc1-n1nc(C2CCCC2)nc1Cn1cnnn1`: the cytotoxicity at 10 µM is -15.5%.
In the case of `CCN1CCC(CC(=O)NCc2nc(C)cc(C)n2)CC1`, the cytotoxicity at 10 µM was -8.75%.
In the case of `O=C(NCC1CCCO1)c1coc(Cn2cnc3ccccc32)n1` (stereo unspecified) it was -3.67%; in that of `CN(Cc1n[nH]c2c1CCC2)C(=O)c1cccc(CCC(C)(C)O)c1`, 3.01%; in that of `CN1CCN(Cc2n[nH]c(=O)n2CC2CCCCC2)CC1`, -47.9%.
On to `c1ccc(C2CN(C3CC3)CC3(CCN(Cc4cscn4)CC3)C2)cc1` (stereo unspecified), for which the cytotoxicity at 10 µM came out at 5.58%.
With `CNc1ccc(C(=O)N(C)Cc2ccc3ccccc3n2)cn1`, the cytotoxicity at 10 µM is 1.5%.
With `O=C1CC2(CCN(CC3CC3)CC2)CN1Cc1cc(F)cc(F)c1`, the cytotoxicity at 10 µM amounted to 2.34%.
With `COc1ccccc1N1CC(NC(=O)c2cc(C(C)C)nn2C)CC1=O` (stereo unspecified), the cytotoxicity at 10 µM was 52.4%.
For `Cc1ccccc1-n1cc(C2=CCN(CCn3cc[nH]c3=O)CC2)cn1`, the cytotoxicity at 10 µM was found to be 16.5%.
Regarding `Cc1nc[nH]c1CN1CCOC(c2ccc(Cl)c(Cl)c2)C1` (stereo unspecified), the cytotoxicity at 10 µM came to 0.833%.
Under `CCc1ccc(C(=O)N2CCN(Cc3ccc(F)cc3)CC2)s1` stands 13.4%; under `CN(c1ccc(C(=O)NCCCN2CCCCC2)c(Cl)c1)S(C)(=O)=O`, -0.313%.
As for `O=C1CC(c2ccccc2F)c2c(n(C3CCCC3)[nH]c2=O)N1` (stereo unspecified), the cytotoxicity at 10 µM is -5.07%.
With `COc1cccc(CC(=O)N2CCC3(CC2)OCCCC3O)c1OC` (stereo unspecified), the cytotoxicity at 10 µM was -5.7%.
`O=C1CC(c2ccc(F)cc2)c2cnn(C3CCCC3)c2N1` (stereo unspecified): the cytotoxicity at 10 µM was determined as 3.82%.
For the compound `CSCCC1c2nc[nH]c2CCN1Cc1cc(Cl)ccc1O` (stereo unspecified), the cytotoxicity at 10 µM is 23.3%.
`COc1ccc(CCN2CCCC(CN(C)Cc3ccc(C)o3)C2)cc1` (stereo unspecified): the cytotoxicity at 10 µM was -14.5%.
In the case of `Cc1cnn(CC2CN(Cc3cccc(OC(C)C)c3)CCO2)c1` (stereo unspecified) it was -4.83%.
For `O=C1NCCN1C1CCN(CCOc2cccc3ccccc23)CC1`, the cytotoxicity at 10 µM was -5.72%.
For the compound `CN(C)c1cc(CNC(=O)Nc2ccc(N3CCCC3)nc2)ccn1`, the cytotoxicity at 10 µM was -0.338%.
In the case of `Cc1ccc(C(=O)N2CCC(Oc3ccc(C)c(C)c3)CC2)c(=O)[nH]1` it was 12.9%; in that of `Cc1csc(N2CCCN(C(=O)Cc3ccc(C)s3)CC2)n1`, -12%; in that of `CC(C(=O)Nc1cccc(N2CCCCC2)c1)n1cncn1` (stereo unspecified), -7.3%.
Turning to `CN(C)c1cc(CNC(=O)c2cn(-c3ccc(F)cc3)nn2)ccn1`, the cytotoxicity at 10 µM worked out at 11.5%.
Turning to `CC(C)(C)C(O)CN1CCN(C(=O)c2cccc3[nH]ncc23)CC1` (stereo unspecified), the cytotoxicity at 10 µM was determined as 5.93%.
For `CC1N(C)C(=O)COC12CCN(Cc1nccs1)CC2` (stereo unspecified), the cytotoxicity at 10 µM is -124%.
Under `Cc1cc(CN2C[C@@H]3COC[C@]3(CNC(=O)N3CCCC3)C2)no1` stands -77.5%; under `CC(C)NC(=O)N1CCN(CC2CC2)CC2(CNC(=O)C2)C1` (stereo unspecified), 2.52%; under `Cc1cccc(CN2C(=O)CC[C@@H]3[C@H]2CCN3Cc2ccc(F)cc2)n1`, -72.1%.
For the compound `O=C(N1CCCC1)N1CCC2(CCCN(CCOc3ccccc3)C2)C1` (stereo unspecified), the cytotoxicity at 10 µM was 11.3%.
In the case of `c1ccc(N2CCCC3(COCCN(c4nccs4)C3)C2)nc1` (stereo unspecified), the cytotoxicity at 10 µM is -8.89%.
Turning to `CC(C)CN1CCC2(COCc3cnc(-c4ccccc4)nc32)C1` (stereo unspecified), the cytotoxicity at 10 µM was -103%.
On to `CN(Cc1cccnc1)C1CC2(CCN(Cc3cccnc3)CC2)C1`, for which the cytotoxicity at 10 µM is -87.2%.
